# APP 5'UTR act: activates APP 5'UTR luciferase reporter | SH-SY5Y APP 5'UTR luciferase reporter, luminescence; zero percent = DMSO vehicle wells | activation, % at 2 µM | actives 1% (n = 190,000);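 active = activation above a set limit, based on mean plus 3 SD of controls, cut at about 140% in these data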
# FLuc inhib CS: inhibits firefly luciferase, flagging false hits in luciferase inhibition screens; P08659; ATPLite firefly luciferase biochemical luminescence, 10 min; inhibition, % at 10 µM; actives 1.5% (n = 200,000); AID 1006;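 active = inhibition above about 50% when tested at 10 µM, limit read from the data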
# Target sequence (P08659 whole entry, looked up): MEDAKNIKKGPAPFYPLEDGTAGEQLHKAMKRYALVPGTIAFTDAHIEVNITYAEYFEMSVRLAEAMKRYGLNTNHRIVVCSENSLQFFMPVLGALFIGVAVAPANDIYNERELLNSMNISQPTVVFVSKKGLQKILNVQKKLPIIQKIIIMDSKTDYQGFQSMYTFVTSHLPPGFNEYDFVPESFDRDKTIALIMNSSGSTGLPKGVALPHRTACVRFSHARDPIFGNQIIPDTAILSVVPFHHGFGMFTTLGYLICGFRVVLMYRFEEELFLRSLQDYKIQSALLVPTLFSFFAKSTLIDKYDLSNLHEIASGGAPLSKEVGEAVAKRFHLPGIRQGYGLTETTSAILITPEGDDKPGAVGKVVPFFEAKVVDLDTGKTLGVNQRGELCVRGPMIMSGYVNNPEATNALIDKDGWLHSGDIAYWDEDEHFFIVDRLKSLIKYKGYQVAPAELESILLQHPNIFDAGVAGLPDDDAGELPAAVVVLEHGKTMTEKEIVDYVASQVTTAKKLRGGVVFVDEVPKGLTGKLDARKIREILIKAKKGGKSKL
# TRAIL sens C8: sensitizes caspase-8 expressing cells to TRAIL. inhibition (viability loss, TRAIL sensitization), % at 10 µM. NB7+C8 cells + TRAIL, ATPlite viability luminescence. actives 1% (n = 360,000). AID 624354;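 active = compounds causing at least 50% loss of cell viability in the single-dose screen, relative to plate controls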
# FLuc stim CS: firefly luciferase counter-screen for stimulation assays | activation factor at 10 µM | 200,000 tested, under 10 active | P08659 | AID 1027 | ATPlite luciferase biochemical, luminescence, 10 min; 0 = ATP-free wells, 1 = DMSO control;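 active = luciferase activation factor, scaled between plate controls, of at least 2 with compound at 10 µM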
#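 Assay system: Luciferase/luciferin detection reagent, cell-free biochemical luciferase assay / Read-out: luciferase activation / Benchmarks: No-ATP low control, compound-free enzyme-plus-ATP high control / Medium: PBS buffer for ATP / Detection: luminescence measurement of luciferase light output / Schedule: 10 min at ambient temperature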
# PPC-1+TRAIL kill: kills PPC-1 cancer cells in the presence of TRAIL; PPC-1 cells + TRAIL, ATPLite viability luminescence; cell killing (% activity), % at 4 µM or 5 µM; actives 0.41% (n = 220,000); AID 1443;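 active = cell killing above 50% in the first pass at 4 µM, then a duplicate retest at 5 µM averaging 50% or more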;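 also: plate controls were cells with TRAIL plus DMSO for no effect and medium-only wells lacking cells for full effect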
# NF-kB expr up: raises NF-kB expression in human neuronal cells. NF-kB reporter expression; active compounds read high. actives 1.6% (n = 190,000). fold change at 12.5 µM; in the data active = fold change above about 3.3
# An asterisk follows results filed as active; · = not tested or not shown. Sampled rows, rich in hits. Any-hit rate of the full collection: about 2.2%.
SMILES,APP 5'UTR act,FLuc inhib CS,TRAIL sens C8,FLuc stim CS,PPC-1+TRAIL kill,NF-kB expr up
Cc1ccc(NC(=O)ON=C2CCCC2)cc1,38.3,61.7*,8.4,0.4,-6.7,1.08
CN1C(=O)/C(=C\C=C2/CCCN2C)N(C)C1=S,11.2,-2.8,1.6,1,1.1,5.7*
O=C(NC(=O)c1ccccc1)Nc1ccccc1,·,·,53.6*,·,·,·
CCCC(=O)Nc1nc(-c2ccc3c(c2)OCCO3)cs1,140.8*,6.6,4.3,0.9,-18.9,4.48*
COc1ccc(C(O)c2ncc(-c3cccc4ccccc34)[nH]2)cc1F (centres undefined),·,·,-5.9,·,·,·
CCOC(=O)c1cc(OCC)c2c(ccc3cc(OC)ccc32)n1,·,·,2.1,·,·,·
CCOC(=O)[C@]12CCC=C1N(CCC1=CCCCC1)C(=O)[C@H](CC(=O)NCc1cccs1)C2,·,·,-3.2,·,·,·
CCc1ccc(C(=O)Nc2cc(C)ccc2F)s1,40.1,15.8,52.8*,0.8,9.8,1.9
COc1cccc(NC(=O)c2ccc3c(c2)OCCO3)c1,·,·,86.7*,·,·,·
CCCCc1c(Cc2cccc(F)c2)ncn1CCc1ccccc1OC,·,·,22.5,·,·,·
O=c1[nH]c(=S)[nH]c2c1[C@H](CCc1cccc(Cl)c1)O[C@H](C1CC1)C2,·,·,15.3,·,·,·
O=C(NCc1cccc(C(F)(F)F)c1)C1C(=O)Nc2ccccc2C(=O)N1C1CCCC1 (centres undefined),·,·,1.1,·,·,·
Cn1c(/C=N/Nc2nc3ccccc3[nH]2)nc2ccccc21,34.8,82.8*,37.6,0.2,48.5,1.2
c1cncc(-c2noc(-c3ccc4ccccc4c3)n2)c1,·,·,44.9,·,·,·
CCCNC(=O)c1cc(C2CCCCN2S(=O)(=O)c2ccccc2)on1 (centres undefined),·,·,5.1,·,·,·
COc1ccc(-c2cc3nc(C)cc(C)n3n2)cc1,111.8,49.4,13.7,0.5,29.4,3.57*
Cc1cc(C)n2nc(-c3ccc(Br)cc3)cc2n1,·,·,8.1,·,·,·
O=C1c2ccccc2C(Nc2ccc3c(c2)OCO3)N1Cc1ccc2c(c1)OCO2 (centres undefined),5.2,-2.4,-5.0,1,-0.5,1.63
CCOc1ccccc1C(=O)N1CCN(c2cccc(Cl)c2)CC1,-94.5,-5.9,4.4,1.1,6.7,4*
Cc1oc2c(c1C(=O)N1CCC(C)CC1)C(=O)c1ccccc1C2=O,-33.5,-8.6,·,1.1,12.9,0.35
Cc1ccc(S(=O)(=O)c2nnn3c2nc(NC2CCN(Cc4ccccc4)CC2)c2ccccc23)cc1C,·,·,88.4*,·,·,·
CCN(C)C1CN(Cc2cn(Cc3cccc(C(F)(F)F)c3)nn2)S(=O)(=O)C1 (centres undefined),·,·,-17.1,·,·,·
C[C@@H]1CN([C@@H](C)CO)C(=O)CCCn2nncc2CO[C@@H]1CN(C)C(=O)Nc1cccc(C(F)(F)F)c1,·,·,-10.6,·,·,·
O=C(Nc1ccc(F)c(Cl)c1)Nc1nnc([C@H]2C[C@H](O)[C@@H](CO)O2)s1,·,·,-0.3,·,·,·
N/C(=N\OC(=O)c1ccc(F)cc1)c1ccc(Br)cc1,52.3,36.0,48.4,0.6,21.1,2.04
SMILES,APP 5'UTR act,FLuc inhib CS,TRAIL sens C8,FLuc stim CS,PPC-1+TRAIL kill,NF-kB expr up
COc1ccc(Oc2c(Cl)cnn(-c3ccc(F)cc3)c2=O)cc1,-3.1,0.2,86.6*,1,6.9,1.13
CC1(C(=O)NS(=O)(=O)C2CC2)CCCN(C(=O)c2ccc3ccccc3c2)C1 (centres undefined),·,·,-4.4,·,·,·
Cc1ccccc1C(=O)Nc1ccc(Br)cn1,110.8,26.6,13.2,0.7,18.0,3.82*
CSc1ccc(/C=N/Nc2ccc(Cl)c(C(=O)O)c2)cc1,139.1*,14.4,1.1,0.9,6.3,12.3*
CC(=O)c1sc(NC(=O)c2ccccc2)nc1-c1ccccc1,101.2,45.5,18.8,0.5,24.3,4.92*
Cc1ccc(C(=O)Nc2ccc3nc(C)sc3c2)s1,166.7*,25.3,16.2,0.7,28.6,6.58*
COc1cccc(NC(=O)Nc2nnc([C@H]3C[C@H](O)[C@@H](CO)O3)s2)c1,·,·,1.6,·,·,·
COC(=O)[C@@]12C[C@@H](CC(=O)NCC3CCCCC3)C(=O)N(Cc3cccc4ccccc34)C1=CCC(C)(C)C2,·,·,9.9,·,·,·
Cc1ccccc1CNC(=O)c1ccc2nc([C@@H]3O[C@H](CO)[C@H](O)[C@H](O)[C@H]3O)[nH]c2c1,·,·,-3.1,·,·,·
N/C(=N\OC(=O)c1ccc(F)cc1)c1ccccc1,94.3,97.0*,1.0,0,6.2,3.49*
Fc1ccccc1CSc1ccc(-c2ccco2)nn1,63.9,78.4*,40.3,0.2,16.1,4.94*
O=c1c2c(nc3cc(-c4ccc(Cl)cc4)[nH]n13)CCS2,86.7,59.8*,50.8*,0.4,41.0,1.93
CCc1c(C)c(C#N)c2nc3ccccc3n2c1Cl,-95.0,-2.5,·,1,60.1*,0.22
CCn1cnc2cc(NC(=O)c3ccco3)ccc21,52.7,66.3*,31.2,0.3,35.6,2.87
Cc1ccc(-c2cc3nc(-c4ccccc4)cc(N)n3n2)cc1,30.0,12.8,-0.9,0.9,13.1,1.5
O=C(N/N=C/C=C/c1ccccc1)c1cc2c(ccc3ccccc32)o1,4.6,42.8,57.2*,0.6,41.2,1.13
CCCC(=O)Nc1cnc(NC(=O)c2cccc(F)c2)cc1C,172.9*,29.5,1.3,0.7,14.0,2.71
Cc1ccc(O)c(C2=NCCNC(C(F)(F)F)=C2)c1,-2.1,-10.0,-3.1,1.1,-0.8,1.15
Cn1cc([N+](=O)[O-])c(C(=O)Nc2ccc3nc(-c4ccccc4)[nH]c3c2)n1,56.8,36.6,18.3,0.6,10.7,1.41
COc1ccccc1CN1CCN(Cc2nc(-c3cccs3)no2)CC1,28.2,-2.3,-21.2,1,8.4,1.62
Cc1[nH]nc(Nc2ccc(O)cc2)c1[N+](=O)[O-],26.0,-2.7,-8.0,1,·,1.16
COC(=O)c1cccc(NC(=O)/C=C/c2ccc([N+](=O)[O-])cc2)c1,-4.9,22.1,71.3*,0.8,10.4,1.34
CCOC(=O)C[C@@H](C#N)NC(=O)[C@@H]1CCCN1C(=O)[C@@H](NC(=O)c1ccc(N)c(Cl)c1)C(C)(C)C,·,·,9.3,·,·,·
CSc1ccc(Cn2c(C)c(C(=O)NCc3ccc4c(c3)OCO4)sc2=O)cc1,·,·,-3.0,·,·,·
O=C(/C=C/c1ccco1)Nc1ccc(-c2nc3ccccc3[nH]2)cc1,-86.0,-2.8,-38.2,1,11.3,1.51
CC1CN(Cc2ccccc2)C(=O)N(c2ccccc2)C1=O (centres undefined),·,·,-22.4,·,·,·
Cc1ccccc1-c1nnc(-c2ccc(Br)cc2)o1,68.9,14.7,7.4,0.9,15.3,2.98
CC1(c2nnnn2C2CCCC2)CCC(=O)N1c1ccc2c(c1)OCCO2 (centres undefined),·,·,-0.4,·,·,·
